In PubChem BioAssay AID1747 (Sanford-Burnham Center for Chemical Genomics, 2009) one finds cytotoxicity with TRAIL and cytotoxicity data, which are given here for 3 compounds.

Molecules are shown by their SMILES.

For this assay, the system named is MDA-MB-435 + TRAIL, ATPlite cytotoxicity, 24 h. Briefly: potentiation of TRAIL cytotoxicity in resistant cells, confirmation, cell-based, MDA-MB-435, ATPlite luminescence, 24 h (AID 1747). To be noted: stronger effect = higher value; for cytotoxicity: compound alone, no TRAIL. In short, it runs like this:
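Material: TRAIL-resistant human MDA-MB-435 cancer cells / Also added: TRAIL, 30 ng/mL / Times: 24 h cell growth, 4 h compound pretreatment, 24 h TRAIL exposure / Signal: ATPlite ATP luminescence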
Background: In ATP-based viability assays light output follows the ATP content of the culture.

[1] abbreviates: compound plus TRAIL, at 1.25 µM.

For `CCSc1nc(-c2ccccc2)nc(C(Cl)Cl)n1`, the cytotoxicity with TRAIL was 73% (at 5 µM); 28% under setting [1]; 45% (compound plus TRAIL, at 2.5 µM). Further, the cytotoxicity (at 5 µM) came out at 0%.
Taken in the same sequence, the figures for `CSc1nc(-c2ccccc2)nc(C(Cl)Cl)n1` were 82%, 44%, 58% and 0%.
For `CSc1nc(-c2ccc(C)cc2)nc(C(Cl)Cl)n1` the same measures were 71%, 43%, 60% and 0%.
